In ChEMBL document CHEMBL1629491, “Post Groebke-Blackburn multicomponent protocol: synthesis of new polyfunctional imidazo[1,2-a]pyridine and imidazo[1,2-a]pyrimidine derivatives as potential antimicrobial agents” (2010):
Values after ≈ are worked out from the molar mass of the structure shown.

Legend:
Format in all cases: functional
Escherichia coli = test: Antimicrobial activity against Escherichia coli after 24 hrs […]
Method in brief: (§1)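 Broth microdilution MIC. Bacteria were grown in Luria broth (1% tryptone, 0.5% yeast extract, 0.5% NaCl, pH 7.2) at 37 °C for 24 h. Mid-log cultures were read at OD540 and diluted to OD 0.004 (5 × 10⁵ CFU/mL) before inoculation. Compounds in DMSO were given as eleven twofold serial dilutions, and plates were incubated at 37 °C for 24 h. MIC was the lowest concentration with no visible growth by turbidity. Cefixime, amoxicillin and vancomycin were the positive controls.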

Pseudomonas aeruginosa = test: Antimicrobial activity against Pseudomonas aeruginosa after 24 hrs […]; method in brief: as §1
Klebsiella aerogenes = test: Antimicrobial activity against Enterobacter aerogenes after 24 hrs […]; method in brief: as §1
Staphylococcus aureus = test: Antimicrobial activity against Staphylococcus aureus after 24 hrs […]; method in brief: as §1
Enterococcus faecalis = test: Antimicrobial activity against Enterococcus faecalis after 24 hrs […]; method in brief: as §1
Priestia megaterium = test: Antimicrobial activity against Bacillus megaterium after 24 hrs […]; method in brief: as §1

Compound	MIC (Escherichia coli)	MIC (Pseudomonas aeruginosa)	MIC (Klebsiella aerogenes)	MIC (Staphylococcus aureus)	MIC (Enterococcus faecalis)	MIC (Priestia megaterium)
CN[C@H](CC(C)C)C(=O)N[C@H]1C(=O)N[C@@H](CC(N)=O)C(=O)N[C@H]2C(=O)N[C@H]3C(=O)N[C@H](C(=O)N[C@H](C(=O)O)c4cc(O)cc(O)c4-c4cc3ccc4O)[C@H](O)c3ccc(c(Cl)c3)Oc3cc2cc(c3O[C@@H]2O[C@H](CO)[C@@H](O)[C@H](O)[C@H]2O[C@H]2C[C@](C)(N)[C@H](O)[C@H](C)O2)Oc2ccc(cc2Cl)[C@H]1O [VANCOMYCIN]	6.65 µg/mL (≈ 4.59 µM)	23.5 µg/mL (≈ 16.2 µM)	0.52 µg/mL (≈ 0.359 µM)	2.75 µg/mL (≈ 1.9 µM)	4.21 µg/mL (≈ 2.9 µM)	6.37 µg/mL (≈ 4.4 µM)
Cc1ccc(-c2nc3ncc(-c4nc5ccc(F)cc5[nH]4)cn3c2Nc2ccccc2)cc1	3.44 µg/mL (≈ 7.92 µM)	4.72 µg/mL (≈ 10.9 µM)	6.18 µg/mL (≈ 14.2 µM)	6.32 µg/mL (≈ 14.5 µM)	5.76 µg/mL (≈ 13.3 µM)	17.2 µg/mL (≈ 39.5 µM)
Fc1ccc(-c2nnc(-c3ccc4nc(-c5ccc(Oc6ccccc6)cc5)c(Nc5ccccc5)n4c3)o2)cc1	11.7 µg/mL (≈ 21.7 µM)	9.64 µg/mL (≈ 17.9 µM)	8.42 µg/mL (≈ 15.6 µM)	11.1 µg/mL (≈ 20.6 µM)	12.6 µg/mL (≈ 23.3 µM)	17.4 µg/mL (≈ 32.3 µM)
CC1(C)S[C@@H]2[C@H](NC(=O)[C@H](N)c3ccc(O)cc3)C(=O)N2[C@H]1C(=O)O [AMOXICILLIN]	16.4 µg/mL (≈ 45 µM)	14.5 µg/mL (≈ 39.8 µM)	3.65 µg/mL (≈ 9.99 µM)	13.3 µg/mL (≈ 36.5 µM)	1.22 µg/mL (≈ 3.34 µM)	2.75 µg/mL (≈ 7.53 µM)
Brc1ccc(-c2nc3ccc(-c4ncc(-c5ccc(Oc6ccccc6)cc5)[nH]4)cn3c2Nc2ccccc2)cc1	33.3 µg/mL (≈ 55.6 µM)	44.3 µg/mL (≈ 74 µM)	53.4 µg/mL (≈ 89.2 µM)	58.4 µg/mL (≈ 97.5 µM)	39.6 µg/mL (≈ 66.2 µM)	53.2 µg/mL (≈ 88.8 µM)
Cc1ccc(-c2nnc(-c3cnc4nc(-c5ccc(Br)cc5)c(Nc5ccccc5)n4c3)o2)cc1	8.56 µg/mL (≈ 16.4 µM)	7.64 µg/mL (≈ 14.6 µM)	6.43 µg/mL (≈ 12.3 µM)	5.31 µg/mL (≈ 10.1 µM)	8.71 µg/mL (≈ 16.6 µM)	13.6 µg/mL (≈ 26 µM)
O=[N+]([O-])c1ccc2nc(-c3ccc4nc(-c5ccc(Br)cc5)c(Nc5ccccc5)n4c3)[nH]c2c1	11.3 µg/mL (≈ 21.5 µM)	14.5 µg/mL (≈ 27.6 µM)	12.8 µg/mL (≈ 24.5 µM)	10.3 µg/mL (≈ 19.6 µM)	13.4 µg/mL (≈ 25.4 µM)	17.5 µg/mL (≈ 33.4 µM)
Cc1ccc2nc(-c3ccc4nc(-c5ccc(Br)cc5)c(Nc5ccccc5)n4c3)[nH]c2c1	10.3 µg/mL (≈ 20.9 µM)	13.4 µg/mL (≈ 27 µM)	11.8 µg/mL (≈ 23.8 µM)	9.51 µg/mL (≈ 19.2 µM)	13.6 µg/mL (≈ 27.6 µM)	18.6 µg/mL (≈ 37.6 µM)
O=[N+]([O-])c1ccc(-c2cnc(-c3cnc4nc(-c5ccc(Br)cc5)c(Nc5ccccc5)n4c3)[nH]2)cc1	5.33 µg/mL (≈ 9.65 µM)	7.81 µg/mL (≈ 14.1 µM)	9.33 µg/mL (≈ 16.9 µM)	4.22 µg/mL (≈ 7.64 µM)	9.61 µg/mL (≈ 17.4 µM)	17.4 µg/mL (≈ 31.6 µM)
Cc1ccc(-c2nnc(-c3ccc4nc(-c5ccc(Br)cc5)c(Nc5ccccc5)n4c3)o2)cc1	12.4 µg/mL (≈ 23.7 µM)	10.2 µg/mL (≈ 19.5 µM)	11.3 µg/mL (≈ 21.6 µM)	12.3 µg/mL (≈ 23.5 µM)	11.8 µg/mL (≈ 22.6 µM)	16.6 µg/mL (≈ 31.7 µM)
Cc1ccc(-c2nc3ccc(-c4nnc(-c5ccc([N+](=O)[O-])cc5)o4)cn3c2Nc2ccccc2)cc1	13.4 µg/mL (≈ 27.5 µM)	12.6 µg/mL (≈ 25.7 µM)	10.2 µg/mL (≈ 20.8 µM)	9.85 µg/mL (≈ 20.2 µM)	11.4 µg/mL (≈ 23.3 µM)	15.5 µg/mL (≈ 31.7 µM)

Now those with a lower MIC (Escherichia coli), led by results:

MIC (Escherichia coli)	MIC (Pseudomonas aeruginosa)	MIC (Klebsiella aerogenes)	MIC (Staphylococcus aureus)	MIC (Enterococcus faecalis)	MIC (Priestia megaterium)	Compound
3.18 µg/mL (≈ 6.43 µM)	5.22 µg/mL (≈ 10.6 µM)	7.15 µg/mL (≈ 14.5 µM)	5.11 µg/mL (≈ 10.3 µM)	6.28 µg/mL (≈ 12.7 µM)	14 µg/mL (≈ 28.2 µM)	Cc1ccc(-c2nc3ccc(-c4nc5ccc(Br)cc5[nH]4)cn3c2Nc2ccccc2)cc1
3.11 µg/mL (≈ 5.74 µM)	1.82 µg/mL (≈ 3.36 µM)	1.89 µg/mL (≈ 3.49 µM)	1.76 µg/mL (≈ 3.25 µM)	4.28 µg/mL (≈ 7.9 µM)	11.6 µg/mL (≈ 21.5 µM)	Clc1ccc(-c2cnc(-c3cnc4nc(-c5ccc(Br)cc5)c(Nc5ccccc5)n4c3)[nH]2)cc1
2.78 µg/mL (≈ 6.01 µM)	3.65 µg/mL (≈ 7.89 µM)	5.29 µg/mL (≈ 11.4 µM)	5.47 µg/mL (≈ 11.8 µM)	4.58 µg/mL (≈ 9.9 µM)	15.3 µg/mL (≈ 33.1 µM)	Cc1ccc(-c2nc3ncc(-c4nnc(-c5ccc(F)cc5)o4)cn3c2Nc2ccccc2)cc1
2.29 µg/mL (≈ 4.59 µM)	2.85 µg/mL (≈ 5.71 µM)	2.25 µg/mL (≈ 4.51 µM)	1.23 µg/mL (≈ 2.46 µM)	6.64 µg/mL (≈ 13.3 µM)	11.7 µg/mL (≈ 23.5 µM)	Fc1ccc2nc(-c3cnc4nc(-c5ccc(Br)cc5)c(Nc5ccccc5)n4c3)[nH]c2c1
1.42 µg/mL (≈ 2.63 µM)	2.52 µg/mL (≈ 4.66 µM)	1.17 µg/mL (≈ 2.16 µM)	0.93 µg/mL (≈ 1.72 µM)	2.96 µg/mL (≈ 5.47 µM)	9.13 µg/mL (≈ 16.9 µM)	Clc1ccc(-c2cnc(-c3ccc4nc(-c5ccc(Br)cc5)c(Nc5ccccc5)n4c3)[nH]2)cc1
1.15 µg/mL (≈ 2.19 µM)	2.34 µg/mL (≈ 4.45 µM)	1.11 µg/mL (≈ 2.11 µM)	0.63 µg/mL (≈ 1.2 µM)	4.21 µg/mL (≈ 8.01 µM)	9.17 µg/mL (≈ 17.5 µM)	Fc1ccc(-c2cnc(-c3cnc4nc(-c5ccc(Br)cc5)c(Nc5ccccc5)n4c3)[nH]2)cc1
